Experimental data from ChEMBL document CHEMBL4130608, “Isolation, Derivative Synthesis, and Structure-Activity Relationships of Antiparasitic Bromopyrrole Alkaloids from the Marine Sponge Tedania brasiliensis” (J Nat Prod, 2018).
≈ marks a conversion by molar mass, not a printed value. Values belong to the compound of their own block, whether it stands above or below them. Calls of active or inactive are those of the source. The calls are words filed in the database; no cut-off is given here.

Tests used:
Leishmania amazonensis [1] = assay: Antileishmanial activity against Leishmania amazonensis MHOM/BR/1973/M2269 promastigotes after 24 hrs by MTT assay; assay type: functional, organism-based; details: MHOM/BR/1973/M2269, 24 h
How it was run: (§1)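 Promastigotes (L. amazonensis, L. infantum; 26 °C, M199 with 20% heat-inactivated FBS, hemin, adenine, L-glutamine, plus 5% human urine for L. infantum) or T. cruzi Y epimastigotes (LIT with hemin, 10% FCS, 28 °C). Exposed to a series of concentrations for 24 h. Viability read by MTT. EC50 from sigmoidal fit of concentration–response. Triplicates, repeated two or three times.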

[2] = Selectivity index, ratio of MDL50 for human HepG2 cells to IC50 for drug-sensitive blood stage Plasmodium falciparum 3D7; assay type: toxicity; details: HepG2 cells versus blood stage Plasmodium falciparum 3D7, read-out: Selectivity Index
[3] = Cytotoxicity against human HepG2 cells after 24 hrs by MTT assay; assay type: cell-based; details: read-out: MDL50
How it was run: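 HepG2 cells grown in RPMI-1640 with 10% FBS, seeded at 5 × 10^3 cells/well and allowed to adhere for 18 h. Exposed to 1,000–1 μg/mL for 24 h at 37 °C, 5% CO2. MTT (5 mg/mL stock) added for 3 h, formazan dissolved in DMSO, absorbance read at 570 and 630 nm. Viability expressed as % of untreated control after background subtraction.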

Trypanosoma cruzi = assay: Antitrypanosomal activity against Trypanosoma cruzi Y epimastigotes after 24 hrs by MTT assay; assay type: functional, organism-based; how it was run: as §1
Plasmodium falciparum [4] = assay: Antiplasmodial activity against drug-sensitive blood stage Plasmodium falciparum 3D7 by SYBR green 1 staining based fluorescence assay; assay type: functional, organism-based
How it was run: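 Sorbitol-synchronized ring-stage 3D7 exposed to a range of concentrations (samples in 0.05% DMSO), in triplicate. Then lysed with Tris/EDTA/saponin/Triton buffer containing SYBR Green I (1:20000) for 30 min. IC50 from curve fitting against untreated growth.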

Leishmania infantum = assay: Antileishmanial activity against Leishmania infantum MHOM/BR/1972/LD promastigotes after 24 hrs by MTT assay; assay type: functional, organism-based; how it was run: as §1
Plasmodium falciparum [5] = assay: Antiplasmodial activity against chloroquine/cycloguanil/pyrimethamine-resistant blood stage Plasmodium falciparum K1 by SYBR green 1 staining based fluorescence assay; assay type: functional, organism-based
How it was run: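 Freshly sorbitol-synchronized ring stages were exposed in triplicate to a concentration series, solubilized in 0.05% DMSO (v/v), alongside sample-free cultures. Cells were lysed for 30 min in 20 mM Tris pH 7.5, 5 mM EDTA, 0.008% saponin and 0.08% Triton X-100 with SYBR green I (1:20000). IC50 was obtained by curve fitting against untreated growth.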

Leishmania amazonensis [6] = assay: Antileishmanial activity against Leishmania amazonensis amastigotes infected in BALB/c mouse BMDM assessed as reduction in intracellular amastigotes at 25 uM after 24 hrs by microscopic analysis relative to control; assay type: functional; parameters: scale not given: the % may be the effect or the level left
How it was run: (§2)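 BALB/c bone marrow macrophages infected with stationary-phase L. amazonensis promastigotes (MOI 10) for 1 h, then washed and held 24 h at 33 °C, 5% CO2. Treated with 6.125, 25, 50 or 100 μM for 24 h at 33 °C. Cells MeOH-fixed and stained. Amastigotes counted in 300 cells per coverslip on triplicate coverslips. Expressed as % reduction versus untreated infected cells. Two independent experiments.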

BMDM = assay: Cytotoxicity against BALB/c mouse BMDM after 24 hrs by MTT assay; assay type: cell-based
How it was run: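 Differentiated BALB/c female mouse bone marrow macrophages incubated at 37 °C with increasing concentrations for 24 h. Viability read by MTT and CC50 calculated.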

Leishmania amazonensis [7] = assay: Antileishmanial activity against Leishmania amazonensis amastigotes infected in BALB/c mouse BMDM assessed as reduction in intracellular amastigotes at 100 uM after 24 hrs by microscopic analysis relative to control; assay type: functional; parameters: scale not given: the % may be the effect or the level left; how it was run: as §2
Leishmania amazonensis [8] = assay: Antileishmanial activity against Leishmania amazonensis amastigotes infected in BALB/c mouse BMDM assessed as reduction in intracellular amastigotes at 50 uM after 24 hrs by microscopic analysis relative to control; assay type: functional; parameters: scale not given: the % may be the effect or the level left; how it was run: as §2
Leishmania amazonensis [9] = assay: Antileishmanial activity against Leishmania amazonensis amastigotes infected in BALB/c mouse BMDM assessed as reduction in intracellular amastigotes at 6.125 uM after 24 hrs by microscopic analysis relative to control; assay type: functional; parameters: scale not given: the % may be the effect or the level left; how it was run: as §2
Leishmania amazonensis [10] = assay: Antileishmanial activity against Leishmania amazonensis amastigotes infected in BALB/c mouse BMDM assessed as reduction in intracellular amastigotes after 24 hrs by microscopic analysis; assay type: functional, organism-based; how it was run: as §2
Plasmodium falciparum [11] = assay: Antiplasmodial activity against chloroquine/pyrimethamine-resistant Plasmodium falciparum K1 assessed as reduction in [3H]hypoxanthine incorporation pretreated for 48 hrs followed by [3H]hypoxanthine addition measured after 24 hrs by liquid scintillation counting method; assay type: functional, organism-based
[12] = test system: Trypanosoma brucei rhodesiense; assay: Antitrypanosomal activity against Trypanosoma brucei rhodesiense STIB 900 bloodstream forms after 72 hrs by alamar blue staining based fluorescence assay; assay type: functional, organism-based; details: STIB 900, 72 h
Leishmania donovani = assay: Antileishmanial activity against Leishmania donovani MHOM/ET/67/L82 amastigote forms after 72 hrs by alamar blue staining based fluorescence assay; assay type: functional, organism-based; details: MHOM/ET/67/L82, 72 h
Plasmodium falciparum [13] = assay: Antiplasmodial activity against chloroquine/cycloguanil/pyrimethamine-resistant blood stage Plasmodium falciparum K1 assessed as morphological changes at 10 times IC50 after 8 to 16 hrs by microscopic analysis; assay type: functional, organism-based
How it was run: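 Highly synchronized blood-stage parasites were kept under continuous treatment, with a DMSO-treated control. Morphology was examined by microscopy at 0, 8, 16 and 32 h post-synchronization. Images are representative of three independent experiments.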

HepG2 = assay: Cytotoxicity against human HepG2 cells assessed as morphological changes at 10 uM by microscopic method; assay type: cell-based; details: hepg2, 10 µM
How it was run: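 HepG2 cells treated at 10 μM for 24 h. Microscopic morphology compared with untreated cells.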

Plasmodium falciparum [14] = assay: Synergistic antiplasmodial activity against drug-sensitive blood stage Plasmodium falciparum 3D7 in presence of artesunate; assay type: functional
How it was run: (§3)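 Each drug's stock was made in complete medium so that the final concentration approximates its IC50 after 3–4 twofold dilutions. Stocks were mixed v/v at ratios ranging from 0:5 to 5:0 and serially diluted two-fold to seven concentrations. FIC50 was computed for each drug and summed as ΣFIC50.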

Plasmodium falciparum [15] = assay: Synergistic antiplasmodial activity against chloroquine/cycloguanil/pyrimethamine-resistant blood stage Plasmodium falciparum K1 in presence of artesunate; assay type: functional; how it was run: as §3
Plasmodium falciparum [16] = assay: Antiplasmodial activity against drug-sensitive blood stage Plasmodium falciparum 3D7 ring forms assessed as morphological changes at 10 times IC50 after 8 to 16 hrs by microscopic analysis; assay type: functional, organism-based
How it was run: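 Morphology examined by microscopy at 0, 8, 16 and 32 h post-synchronization. Three independent experiments.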

Compound: CC1(C)N=C(N)N=C(N)N1c1ccc(Cl)cc1 [CYCLOGUANIL]
- IC50 (Plasmodium falciparum [4]): 0.01 µM
- IC50 (Plasmodium falciparum [5]): 0.54 µM

Compound: O=C(NCCCNCCCCNCCCNC(=O)c1cc(Br)c(Br)[nH]1)c1cc(Br)c(Br)[nH]1
- EC50 (Leishmania amazonensis [1]): 44 µM
- selectivity ratio [2]: 52
- Activity (Leishmania amazonensis [6]): 45.4%
- CC50 at 24 h [3]: 99 µM
- CC50 (BMDM): > 100 µM
- Activity (Leishmania amazonensis [7]): 81.2%
- Activity (Leishmania amazonensis [8]): 51%
- EC50 (Trypanosoma cruzi): > 100 µM
- IC50 (Plasmodium falciparum [4]): 2 µM
- Activity (Leishmania amazonensis [9]): 27.3%
- EC50 (Leishmania infantum): 18 to 19 µM
- Activity (Leishmania amazonensis [10]): Dose-dependent effect

Compound: NC[C@H]1[C@@H]2CN3C(=O)c4cc(Br)c(Br)n4[C@H]4NC(N)=N[C@]43[C@H]2[C@@]2(N=C(N)N[C@@H]2O)[C@@H]1Cl
- IC50 (Plasmodium falciparum [11]): 1.48 µg/mL (≈ 2.56 µM)
- IC50 [12]: 0.46 µg/mL (≈ 0.796 µM)
- IC50 (Leishmania donovani): 1.48 µg/mL (≈ 2.56 µM)

Compound: NC1=N/C(=C\CCNC(=O)c2cc(Br)c[nH]2)C(=O)N1
- IC50 (Plasmodium falciparum [11]): 1.34 µg/mL (≈ 4.11 µM)

Compound: O=C(O)CC1CNC(=O)c2cc(Br)c(Br)n21 (stereo unspecified)
- IC50 [12]: 1.53 µg/mL (≈ 4.35 µM)
- IC50 (Leishmania donovani): 3.85 µg/mL (≈ 10.9 µM)

Compound: O=C(NCCCCNCCCNC(=O)c1cc(Br)c(Br)[nH]1)c1cc(Br)c(Br)[nH]1
- Activity (Plasmodium falciparum [13]): Active
- EC50 (Leishmania amazonensis [1]): > 100 µM
- selectivity ratio [2]: 15
- Activity (HepG2): Non-Toxic
- CC50 at 24 h [3]: 16 µM
- fractional inhibitory concentration index (FICI) (Plasmodium falciparum [14]): 1
- EC50 (Trypanosoma cruzi): > 100 µM
- fractional inhibitory concentration index (FICI) (Plasmodium falciparum [15]): 1
- IC50 (Plasmodium falciparum [4]): 1 µM
- IC50 (Plasmodium falciparum [5]): 1.1 µM
- EC50 (Leishmania infantum): > 100 µM
- Activity (Plasmodium falciparum [16]): Active

Now from value to compound, other results behind:

- EC50 (Trypanosoma cruzi): > 100 µM
- IC50 (Plasmodium falciparum [4]): 7 µM
Compound: O=C(NCCCCNCCCNC(=O)c1cc(Br)c[nH]1)c1cc(Br)c[nH]1
- EC50 (Leishmania amazonensis [1]): > 100 µM
- selectivity ratio [2]: ≥ 54
- CC50 at 24 h [3]: ≥ 400 µM
- EC50 (Leishmania infantum): > 100 µM

- EC50 (Trypanosoma cruzi): > 50 µM
- IC50 (Plasmodium falciparum [4]): > 10 µM
Compound: [N-]=[N+]=NCC(=O)N(CCCCNC(=O)c1cc(Br)c(Br)[nH]1)CCCNC(=O)c1cc(Br)c(Br)[nH]1
- EC50 (Leishmania amazonensis [1]): > 100 µM
- EC50 (Leishmania infantum): > 100 µM

- EC50 (Trypanosoma cruzi): > 100 µM
- IC50 (Plasmodium falciparum [4]): 3 µM
Compound: O=C(NCCCCNCCCNC(=O)c1cc(Br)c(Br)o1)c1cc(Br)c(Br)o1
- EC50 (Leishmania amazonensis [1]): 18 µM
- selectivity ratio [2]: ≥ 125
- Activity (Leishmania amazonensis [6]): 35%
- CC50 at 24 h [3]: ≥ 400 µM
- CC50 (BMDM): 82 µM
- Activity (Leishmania amazonensis [7]): 77.4%
- Activity (Leishmania amazonensis [8]): 60%
- Activity (Leishmania amazonensis [9]): 55.6%
- EC50 (Leishmania infantum): 23 µM
- Activity (Leishmania amazonensis [10]): Dose-dependent effect

- EC50 (Trypanosoma cruzi): > 100 µM
- IC50 (Plasmodium falciparum [4]): > 10 µM
Compound: Cc1ccc(C(=O)NCCCCNCCCNC(=O)c2ccc(C)o2)o1
- EC50 (Leishmania amazonensis [1]): > 100 µM
- EC50 (Leishmania infantum): > 100 µM

- EC50 (Trypanosoma cruzi): 24 µM
- IC50 (Plasmodium falciparum [4]): > 10 µM
Compound: O=C(NCCSCCNC(=O)c1cc(Br)c(Br)[nH]1)c1cc(Br)c(Br)[nH]1
- EC50 (Leishmania amazonensis [1]): 43 µM
- CC50 (BMDM): 66 µM
- EC50 (Leishmania infantum): 24 µM

- EC50 (Trypanosoma cruzi): > 100 µM
- IC50 (Plasmodium falciparum [4]): > 10 µM
Compound: O=C(NCCCCNCCCNC(=O)c1cc2ccccc2[nH]1)c1cc2ccccc2[nH]1
- EC50 (Leishmania amazonensis [1]): > 100 µM
- EC50 (Leishmania infantum): > 100 µM

- EC50 (Trypanosoma cruzi): > 100 µM
- IC50 (Plasmodium falciparum [4]): > 10 µM
Compound: CC(=O)N(CCCCNC(=O)c1cc(Br)c(Br)[nH]1)CCCNC(=O)c1cc(Br)c(Br)[nH]1
- EC50 (Leishmania amazonensis [1]): > 100 µM
- EC50 (Leishmania infantum): > 100 µM

- EC50 (Trypanosoma cruzi): 7 µM
- IC50 (Plasmodium falciparum [4]): > 10 µM
Compound: O=C(NCCCCCNC(=O)c1cc(Br)c(Br)[nH]1)c1cc(Br)c(Br)[nH]1
- EC50 (Leishmania amazonensis [1]): 19 µM
- CC50 (BMDM): 52 µM
- EC50 (Leishmania infantum): 24 µM
